This note sets out measurements from PubChem BioAssay.

SMILES strings stand for the structures. Calls of active or inactive are those of the source.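 The calls were made as follows, unless noted: active = fluorescence slope higher than the sample average by over 3 SD (cut at about -0.22 in these data, passing the limit was not always enough); inactive = the rest.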

The nature of assay [1]: inhibitors of TNFa-induced NFkB p65 translocation, primary screen, imaging, HUVEC, MLSMR starter and 10KST1 sets (AID 438;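 active = inhibition above 20% together with a positive visual image hit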;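 also: compound added about 3h40 before a 20 min TNFalpha stimulation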;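 as to inhibition: signal is the nuclear over cytoplasmic p65 intensity ratio per well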). Conditions: HUVEC TNFa-induced p65 nuclear translocation; cell count: measured here: nuclei count (cytotoxicity indicator), at 2.08 µM; inhibition: at 2 µM, stronger effect = higher value, 0% TNFa-plus-vehicle, 100% no-TNFa wells.
A short description of assay [2]: inhibitors of mutant huntingtin aggregation, primary screen, imaging, exon1htt(103Q)mCFP cells, high-content imaging (AID 483;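 active = visual image review flags a hit and inhibition of aggregation exceeds 20%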;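 also: compound exposure lasted 3 days before fixation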;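 as to nuclei count: percent of the per-plate median nuclei count of sample wells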). Conditions: exon1htt(103Q)mCFP cell line, aggregate imaging, at 2 µM; inhibition of aggregation: stronger effect = higher value; nuclei count: measured here: cell count, toxicity.
Assay [3] in a line: inhibitors of E-selectin induction by TNFa, primary screen, imaging, HUVEC, immunofluorescence, MLSMR starter and 10KST1 sets (AID 487;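 active = visually confirmed hit in the image check and inhibition above 20%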;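 as to inhibition: signal is fraction of cell area covered by stained E-selectin grains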;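 as to nuclei count: 100% = median nuclei count of all wells on the same plate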). Conditions: HUVEC TNFalpha-induced E-selectin immunofluorescence imaging, at 2 µM; inhibition: stronger effect = higher value; nuclei count: measured here: cell number, toxicity.
The target of assay [4] is Voltage-gated potassium channel subunit beta-2 (Rattus norvegicus) (UniProt P62483). The assay is described as follows: KvBeta enzyme negative modulators, primary screen, biochemical, NADPH fluorescence (AID 622).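 Also: slope of raw intensity against log time taken from 70 to 1610 s.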 Conditions: recombinant KvBeta, 4-cyanobenzaldehyde reduction, at 10 µM, stronger effect = higher value.
Chain of Voltage-gated potassium channel subunit beta-2 (Rattus norvegicus) (P62483 whole entry, looked up): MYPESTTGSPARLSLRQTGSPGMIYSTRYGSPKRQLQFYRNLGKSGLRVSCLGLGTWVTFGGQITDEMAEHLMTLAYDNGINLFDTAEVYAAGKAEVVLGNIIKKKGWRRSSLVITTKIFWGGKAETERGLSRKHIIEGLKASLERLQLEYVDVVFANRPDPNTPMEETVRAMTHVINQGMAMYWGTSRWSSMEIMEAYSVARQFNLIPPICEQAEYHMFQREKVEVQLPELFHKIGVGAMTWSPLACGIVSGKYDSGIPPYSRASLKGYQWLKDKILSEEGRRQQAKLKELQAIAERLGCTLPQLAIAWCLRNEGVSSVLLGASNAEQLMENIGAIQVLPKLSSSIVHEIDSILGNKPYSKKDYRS
Assay [5] shares this target. The assay is described as follows: KvBeta positive modulators, primary screen, biochemical, NADPH fluorescence (AID 623;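 active = NADPH fluorescence slope more negative than the mean of all samples by about 3 SD, 99.7% confidence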;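 also: fluorescence intensity change per second fitted from 20 to 320 s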). Conditions: Recombinant KvBeta, NADPH fluorescence decrease slope, 10 min; at 10 µM; stronger effect = lower value.
Assay [6] concerns the target Muscarinic acetylcholine receptor M4 (Homo sapiens) (UniProt P08173). The assay is described as follows: compounds altering M4/GIRK thallium flux, either direction, primary screen, M4 allosteric agonist project, cell-based, HEK293 M4/GIRK, BTC-AM (AID 625;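 active = fluorescence slope after compound addition differing from the mean of all tested samples at 99.7% confidence, mostly higher but some lower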;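 also: thallium influx through GIRK channels coupled to M4 in HEK293 cells with BTC-AM dye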). Conditions: at 10 µM, actives lie on both sides. The method in brief:
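System: HEK293 cells with M4 receptor and GIRK channels | Incubation: Cells overnight at 37 °C, BTC-AM loading 1 h, reads 2 min total | Technique: Kinetic BTC-AM fluorescence sampled at 1 Hz, 10 s pre-addition baseline | Measure: Post-addition slope, 15–24 s, of baseline-normalized fluorescence | Control set: Carbachol positive, DMSO negative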

The nature of assay [7]: inhibitors of Sendai virus-induced IRF3 signaling, primary screen, TLR/RLR signaling modifier project, cell-based, Sendai virus stimulus, luciferase, 10K MLSCN set (AID 602276;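 active = inhibition at or above 50% at 10 µM; inactive = inhibition below 50%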;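 also: firefly luciferase from ISG56 promoter only with Renilla not read in this screen; 0% = Sendai virus plus DMSO and 100% = medium plus DMSO without virus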). Conditions: HEK293 RL24 IRF3 luciferase reporter, at 10 µM, stronger effect = higher value. A general note: Reporter assays use an easily measured gene product as a stand-in for the process of interest.
The nature of assay [8]: inhibitors of poly I:C-induced TLR3 signaling, primary screen, cell-based, poly I:C stimulus, luciferase, 10K MLSCN set (AID 602277;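 active = inhibition of the reporter signal at or above 50%; inactive = inhibition below 50%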). Conditions: HEK293-TLR3 RL24 IRF3 luciferase reporter, at 10 µM, stronger effect = higher value.

Chain of Muscarinic acetylcholine receptor M4 (Homo sapiens) (P08173 whole entry, looked up): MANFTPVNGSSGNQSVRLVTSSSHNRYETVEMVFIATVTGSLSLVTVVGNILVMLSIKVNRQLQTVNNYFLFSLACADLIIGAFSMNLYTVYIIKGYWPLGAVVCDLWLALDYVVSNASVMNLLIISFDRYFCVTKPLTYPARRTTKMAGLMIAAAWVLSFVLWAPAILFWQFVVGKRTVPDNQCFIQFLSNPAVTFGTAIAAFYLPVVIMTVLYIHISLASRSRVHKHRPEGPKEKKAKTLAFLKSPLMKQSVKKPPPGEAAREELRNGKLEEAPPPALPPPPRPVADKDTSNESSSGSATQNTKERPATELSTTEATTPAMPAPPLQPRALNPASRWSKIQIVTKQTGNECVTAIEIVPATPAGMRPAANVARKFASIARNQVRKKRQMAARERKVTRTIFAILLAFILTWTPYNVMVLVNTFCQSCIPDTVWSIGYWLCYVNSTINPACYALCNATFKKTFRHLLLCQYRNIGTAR

As for `COC(=O)Nc1ccc(C)cc1NC(=O)OC`, the cell count in assay [1] amounted to 624. The inhibition in assay [1] was -20.8% (inactive); in assay [3], 16% (inactive); in assay [7], -9.05% (inactive); in assay [8], -6.68% (inactive). Also, in assay [2], the inhibition of aggregation was -13.1% (inactive). Further, the values for the nuclei count in assay [2] and in assay [3] were 98.6% and 86.5%, respectively. Besides, the fluorescence slope in assay [4] is -0.574 (inactive); in assay [6], 0.00692 (inactive). Besides, in assay [5], the NADPH fluorescence slope was 2.5e-05 (inactive).
Take `O=C(Cn1nnc(-c2ccncc2)n1)Nc1ccc2c(c1)CCC2`: in assay [1], the cell count came out at 674. The inhibition was -8.6% (inactive) in assay [1], -115% (inactive) in assay [3], -0.547% (inactive) in assay [7] and -23.3% (inactive) in assay [8]. Further, in assay [2], the inhibition of aggregation is 5% (inactive). The nuclei count in assay [2] is 89.1%; in assay [3] it was 140%. In addition, the fluorescence slope in assay [4] was -0.465 (inactive); in assay [6], 0.00619 (inactive). In assay [5], the NADPH fluorescence slope was -6.3e-05 (inactive).
As to `Cc1cc2c(=O)n(CC(=O)N3CCN(c4ccccc4)CC3)cnc2s1`, the cell count in assay [1] was determined as 632. Also, the inhibition in assay [1] was -22.3% (inactive); in assay [3] it was 2.7% (inactive); in assay [7], 7.52% (inactive); in assay [8] it was 14.5% (inactive). In addition, the inhibition of aggregation in assay [2] is 0.5% (inactive). Further, the nuclei count in assay [2] stood at 105%; in assay [3] it was 94.9%. Further, the fluorescence slope in assay [4] is -0.595 (inactive); in assay [6] it was 0.0045 (inactive). The NADPH fluorescence slope in assay [5] is 1.9e-06 (inactive).
`CC1CCN(C(=S)c2ccccc2O)CC1`: the cell count in assay [1] came to 713. In addition, the inhibition is -2.9% (inactive) in assay [1], -144% (inactive) in assay [3], 24.9% (inactive) in assay [7] and 34.5% (inactive) in assay [8]. In addition, in assay [2], the inhibition of aggregation was 7.3% (inactive). The nuclei count in assay [2] was found to be 98.7%; in assay [3] it was 121%. Also, the fluorescence slope was -0.536 (inactive) in assay [4] and 0.0045 (inactive) in assay [6]. Further, the NADPH fluorescence slope in assay [5] is -5.2e-05 (inactive).
With `CCN(c1ccccc1)S(=O)(=O)c1ccc(F)cc1C`, in assay [1], the cell count worked out at 207. In addition, the inhibition in assay [1] is 4.7% (inactive); in assay [3], -11.8% (inactive); in assay [7] it was 12.3% (inactive); in assay [8], 22.6% (inactive). Further, the inhibition of aggregation in assay [2] was -4.7% (inactive). The nuclei count worked out at 66.7% in assay [2] and 119% in assay [3]. For the same compound, the fluorescence slope in assay [4] was -0.58 (inactive); in assay [6], 0.00509 (inactive). For the same compound, the NADPH fluorescence slope in assay [5] was -2.3e-05 (inactive).
In the case of `CC1=C(C#N)C(c2ccc3ncccc3c2)C(C#N)=C(C)N1`, the cell count in assay [1] worked out at 641. In addition, the inhibition is 1.7% (inactive) in assay [1], -66.3% (inactive) in assay [3], 5.74% (inactive) in assay [7] and 5.72% (inactive) in assay [8]. For the same compound, the inhibition of aggregation in assay [2] was -43.5% (inactive). Also, the nuclei count is 130% in assay [2] and 110% in assay [3]. Also, the fluorescence slope in assay [4] is -0.44 (inactive); in assay [6] it was 0.0045 (inactive). In addition, in assay [5], the NADPH fluorescence slope is 1.3e-05 (inactive).
`CCOC(=O)C1CCN(c2c(NCCCN(CC)c3ccccc3)c(=O)c2=O)CC1`: in assay [1], the cell count amounted to 266. Further, the inhibition in assay [1] is 5.2% (inactive); in assay [3], -20.2% (inactive); in assay [7], 2.28% (inactive); in assay [8], 9.33% (inactive). In assay [2], the inhibition of aggregation is 8.3% (inactive). For the same compound, the nuclei count was found to be 97.6% in assay [2] and 95.4% in assay [3]. Moreover, the fluorescence slope in assay [4] is -0.43 (inactive); in assay [6] it was 0.00476 (inactive). Moreover, the NADPH fluorescence slope in assay [5] was -0.000398 (inactive).
In the case of `O=C(c1ccc(Cl)cc1)C1CCN(C(=O)NC2CCCCC2)CC1`, the cell count in assay [1] worked out at 456. Besides, the inhibition in assay [1] was -15% (inactive); in assay [3], -37.3% (inactive); in assay [7] it was 4.14% (inactive); in assay [8], -12.4% (inactive). For the same compound, the inhibition of aggregation in assay [2] was 13.9% (inactive). In addition, the nuclei count in assay [2] came out at 86.5%; in assay [3], 104%. In addition, the fluorescence slope is -0.541 (inactive) in assay [4] and 0.00452 (inactive) in assay [6]. Moreover, in assay [5], the NADPH fluorescence slope was -1.3e-05 (inactive).
Consider `COCCn1c(=O)[nH]c2cc(C(=O)NCCCN3CCN(c4ccc(F)cc4)CC3)ccc2c1=O`, for which, in assay [1], the cell count was determined as 333. Also, the inhibition in assay [1] was 21.3% (inactive); in assay [3] it was -22.8% (inactive); in assay [7], 16.2% (inactive); in assay [8], 9.46% (inactive). Also, in assay [2], the inhibition of aggregation was -5.1% (inactive). In addition, the nuclei count in assay [2] came to 107%; in assay [3], 111%. Moreover, the fluorescence slope in assay [4] is -0.472 (inactive); in assay [6] it was 0.00483 (inactive). Also, the NADPH fluorescence slope in assay [5] is -3.1e-05 (inactive).

By inhibition is commonly meant the drop in the measured response relative to a control, in per cent.
